Source: ChEMBL document CHEMBL4270565, “Design, synthesis and antimicrobial evaluation of propylene-tethered ciprofloxacin-isatin hybrids” (Eur J Med Chem, 2018)
Converted amounts (≈) assume the structure as drawn.

What was measured:
[1] = Cytotoxicity against African green monkey Vero cells assessed as reduction in cell viability after 72 hrs by MTT assay; type: cell-based; details: chlorocebus sabaeus
Method in brief: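 VERO cells were kept in MEM with Earle's salts and 10% FBS at 37 °C, 5% CO2. They were seeded in 96-well plates and allowed to recover for 24 h. Cells were then exposed to compounds in DMSO over a series from 1000 down to 4 for 72 h. Viability was read by MTT, and CC50 was calculated by Bliss analysis.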

Escherichia coli [2] = experiment: Antibacterial activity against extended-spectrum beta-lactamase deficient Escherichia coli ATCC 25922 after 18 to 24 hrs by two-fold serial dilution method; type: functional
Method in brief: (§1)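 Agar two-fold dilution MIC. Compounds were dissolved in 0.1 N NaOH and water, then serially diluted in melted Mueller-Hinton agar, with top concentrations starting at 128. Plates were inoculated at about 10 cfu and incubated at 35 °C for 18–24 h. MIC was taken as the lowest concentration giving 90% inhibition of growth.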

Enterococcus faecium [3] = experiment: Antibacterial activity against Enterococcus faecium ATCC 700221 after 18 to 24 hrs by two-fold serial dilution method; type: functional; method in brief: as §1
[4] = system: Acinetobacter calcoaceticus; experiment: Antibacterial activity against Acinetobacter calcoaceticus ATCC 19606 after 18 to 24 hrs by two-fold serial dilution method; type: functional; method in brief: as §1
Morganella morganii = experiment: Antibacterial activity against Morganella morganii ATCC 25830 after 18 to 24 hrs by two-fold serial dilution method; type: functional; method in brief: as §1
Pseudomonas aeruginosa = experiment: Antibacterial activity against Pseudomonas aeruginosa ATCC 27853 after 18 to 24 hrs by two-fold serial dilution method; type: functional; method in brief: as §1
Enterococcus faecalis [5] = experiment: Antibacterial activity against Enterococcus faecalis ATCC 51299 after 18 to 24 hrs by two-fold serial dilution method; type: functional; method in brief: as §1
Citrobacter freundii = experiment: Antibacterial activity against extended-spectrum beta-lactamase harboring Citrobacter freundii ATCC 43864 after 18 to 24 hrs by two-fold serial dilution method; type: functional
Method in brief: (§2)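 Agar two-fold serial dilution in Mueller-Hinton agar. Strains came from the Chinese Center for Disease Control and Prevention. Compounds were dissolved in 0.1 N NaOH and water, then diluted in melted agar to final levels stepping down from 128. Plates were inoculated with bacterial cfu and incubated at 35 C for 18–24 h. MIC is the lowest concentration giving 90% growth inhibition.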

Enterococcus faecium [6] = experiment: Antibacterial activity against Enterococcus faecium 13-7 after 18 to 24 hrs by two-fold serial dilution method; type: functional; method in brief: as §1
Enterobacter cloacae = experiment: Antibacterial activity against Enterobacter cloacae ATCC 43560 after 18 to 24 hrs by two-fold serial dilution method; type: functional
Enterococcus faecalis [7] = experiment: Antibacterial activity against Enterococcus faecalis ATCC 29212 after 18 to 24 hrs by two-fold serial dilution method; type: functional; method in brief: as §1
Escherichia coli [8] = experiment: Antibacterial activity against extended-spectrum beta-lactamase harboring Escherichia coli ATCC 35218 after 18 to 24 hrs by two-fold serial dilution method; type: functional; method in brief: as §2
Klebsiella pneumoniae [9] = experiment: Antibacterial activity against extended-spectrum beta-lactamase harboring Klebsiella pneumoniae ATCC 700603 after 18 to 24 hrs by two-fold serial dilution method; type: functional; method in brief: as §2
Staphylococcus aureus [10] = experiment: Antibacterial activity against methicillin-sensitive Staphylococcus aureus ATCC 29213 after 18 to 24 hrs by two-fold serial dilution method; type: functional; method in brief: as §2
[11] = system: Mycobacterium tuberculosis; experiment: Antimycobacterial activity against Mycobacterium tuberculosis H37Rv after 7 days; type: functional; details: 168 h
Method in brief: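 Rapid direct susceptibility test in 48-well plates. Two-fold dilutions of compound from DMSO stocks were mixed with an equal volume of bacterial suspension. Medium-only wells served as growth controls and water-only wells as no-growth controls. Plates were sealed and held at 37 C in a humid box, and controls were checked at 3 days. MIC (90% growth inhibition) was read visually by high-magnification observation of the cells and re-read at 7 days.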

Klebsiella aerogenes = experiment: Antibacterial activity against Enterobacter aerogenes ATCC 13048 after 18 to 24 hrs by two-fold serial dilution method; type: functional; method in brief: as §1
Klebsiella pneumoniae [12] = experiment: Antibacterial activity against extended-spectrum beta-lactamase deficient Klebsiella pneumoniae 15-2 after 18 to 24 hrs by two-fold serial dilution method; type: functional; method in brief: as §1
[13] = system: Stenotrophomonas maltophilia; experiment: Antibacterial activity against Stenotrophomonas maltophilia ATCC 13636 after 18 to 24 hrs by two-fold serial dilution method; type: functional; method in brief: as §1
[14] = system: Staphylococcus epidermidis; experiment: Antibacterial activity against methicillin-resistant Staphylococcus epidermidis 13-3 after 18 to 24 hrs by two-fold serial dilution method; type: functional; method in brief: as §2
Staphylococcus aureus [15] = experiment: Antibacterial activity against methicillin-resistant Staphylococcus aureus ATCC 33591 after 18 to 24 hrs by two-fold serial dilution method; type: functional; method in brief: as §2
Providencia rettgeri = experiment: Antibacterial activity against Providencia rettgeri ATCC 31052 after 18 to 24 hrs by two-fold serial dilution method; type: functional; method in brief: as §1
Proteus mirabilis = experiment: Antibacterial activity against Proteus mirabilis 13-1 after 18 to 24 hrs by two-fold serial dilution method; type: functional; method in brief: as §1
[16] = system: Staphylococcus epidermidis; experiment: Antibacterial activity against methicillin-sensitive Staphylococcus epidermidis ATCC 12228 after 18 to 24 hrs by two-fold serial dilution method; type: functional; method in brief: as §1
Serratia marcescens = experiment: Antibacterial activity against Serratia marcescens ATCC 21074 after 18 to 24 hrs by two-fold serial dilution method; type: functional; method in brief: as §1
Proteus vulgaris = experiment: Antibacterial activity against Proteus vulgaris ATCC 29905 after 18 to 24 hrs by two-fold serial dilution method; type: functional; method in brief: as §1

| Structure (SMILES) | MIC90 (Escherichia coli [2]) | MIC90 (Enterococcus faecium [3]) | MIC90 [4] | MIC90 (Morganella morganii) | MIC90 (Pseudomonas aeruginosa) | MIC90 (Enterococcus faecalis [5]) | MIC90 (Citrobacter freundii) | MIC90 (Enterococcus faecium [6]) | MIC90 (Enterobacter cloacae) | MIC90 (Enterococcus faecalis [7]) | MIC90 (Escherichia coli [8]) | MIC90 (Klebsiella pneumoniae [9]) | MIC90 (Staphylococcus aureus [10]) | MIC90 [11] | MIC90 (Klebsiella aerogenes) | MIC90 (Klebsiella pneumoniae [12]) | MIC90 [13] | MIC90 [14] | MIC90 (Staphylococcus aureus [15]) | MIC90 (Providencia rettgeri) | other results |
| --- | --- | --- | --- | --- | --- | --- | --- | --- | --- | --- | --- | --- | --- | --- | --- | --- | --- | --- | --- | --- | --- |
| CO/N=C1\C(=O)N(CCCN2CCN(c3cc4c(cc3F)c(=O)c(C(=O)OCCCN3C(=O)/C(=N/OC)c5cc(C)ccc53)cn4C3CC3)CC2)c2ccc(C)cc21 | 8 µg/mL (≈ 10.1 µM) | 128 µg/mL (≈ 162 µM) | 64 µg/mL (≈ 80.8 µM) | 64 µg/mL (≈ 80.8 µM) | 32 µg/mL (≈ 40.4 µM) | 128 µg/mL (≈ 162 µM) | 32 µg/mL (≈ 40.4 µM) | > 128 µg/mL | 16 µg/mL (≈ 20.2 µM) | 32 µg/mL (≈ 40.4 µM) | 16 µg/mL (≈ 20.2 µM) | 32 µg/mL (≈ 40.4 µM) | 32 µg/mL (≈ 40.4 µM) | 25 µg/mL (≈ 31.6 µM) | 32 µg/mL (≈ 40.4 µM) | 16 µg/mL (≈ 20.2 µM) | 64 µg/mL (≈ 80.8 µM) | 64 µg/mL (≈ 80.8 µM) | 32 µg/mL (≈ 40.4 µM) | 32 µg/mL (≈ 40.4 µM) | CC50 at 72 h [1]: 16 µg/mL (≈ 20.2 µM); MIC90 (Proteus mirabilis): 64 µg/mL (≈ 80.8 µM); MIC90 [16]: 16 µg/mL (≈ 20.2 µM); MIC90 (Serratia marcescens): 32 µg/mL (≈ 40.4 µM); MIC90 (Proteus vulgaris): 32 µg/mL (≈ 40.4 µM) |
| CCO/N=C1\C(=O)N(CCCN2CCN(c3cc4c(cc3F)c(=O)c(C(=O)O)cn4C3CC3)CC2)c2ccccc21 | ≤ 0.03 µg/mL | 8 µg/mL (≈ 14.2 µM) | 1 µg/mL (≈ 1.78 µM) | 0.03 µg/mL (≈ 0.0534 µM) | 1 µg/mL (≈ 1.78 µM) | 1 µg/mL (≈ 1.78 µM) | ≤ 0.03 µg/mL | 32 µg/mL (≈ 57 µM) | 0.06 µg/mL (≈ 0.107 µM) | 1 µg/mL (≈ 1.78 µM) | ≤ 0.03 µg/mL | 0.5 µg/mL (≈ 0.89 µM) | 0.25 µg/mL (≈ 0.445 µM) | 0.78 µg/mL (≈ 1.39 µM) | ≤ 0.03 µg/mL | 0.03 µg/mL (≈ 0.0534 µM) | 0.125 µg/mL (≈ 0.223 µM) | 2 µg/mL (≈ 3.56 µM) | 0.25 µg/mL (≈ 0.445 µM) | ≤ 0.03 µg/mL | CC50 at 72 h [1]: 64 µg/mL (≈ 114 µM); MIC90 (Proteus mirabilis): ≤ 0.03 µg/mL; MIC90 [16]: 0.25 µg/mL (≈ 0.445 µM); MIC90 (Serratia marcescens): 0.125 µg/mL (≈ 0.223 µM); MIC90 (Proteus vulgaris): ≤ 0.03 µg/mL |
| O=C1C(=O)N(CCCOC(=O)c2cn(C3CC3)c3cc(N4CCN(CCCN5C(=O)C(=O)c6ccccc65)CC4)c(F)cc3c2=O)c2ccccc21 | 4 µg/mL (≈ 5.67 µM) | > 128 µg/mL | 128 µg/mL (≈ 181 µM) | 64 µg/mL (≈ 90.7 µM) | > 128 µg/mL | > 128 µg/mL | 64 µg/mL (≈ 90.7 µM) | > 128 µg/mL | 128 µg/mL (≈ 181 µM) | 64 µg/mL (≈ 90.7 µM) | 16 µg/mL (≈ 22.7 µM) | 64 µg/mL (≈ 90.7 µM) | 128 µg/mL (≈ 181 µM) | 12.5 µg/mL (≈ 17.7 µM) | 64 µg/mL (≈ 90.7 µM) | 64 µg/mL (≈ 90.7 µM) | > 128 µg/mL | > 128 µg/mL | > 128 µg/mL | 128 µg/mL (≈ 181 µM) | CC50 at 72 h [1]: 32 µg/mL (≈ 45.3 µM); MIC90 (Proteus mirabilis): 64 µg/mL (≈ 90.7 µM); MIC90 [16]: 64 µg/mL (≈ 90.7 µM); MIC90 (Serratia marcescens): 32 µg/mL (≈ 45.3 µM); MIC90 (Proteus vulgaris): 64 µg/mL (≈ 90.7 µM) |
| NNC(=O)c1ccncc1 [ISONIAZID] | – | – | – | – | – | – | – | – | – | – | – | – | – | 0.05 µg/mL (≈ 0.365 µM) | – | – | – | – | – | – | – |
| C[C@H]1COc2c(N3CCN(C)CC3)c(F)cc3c(=O)c(C(=O)O)cn1c23.C[C@H]1COc2c(N3CCN(C)CC3)c(F)cc3c(=O)c(C(=O)O)cn1c23.O [LEVOFLOXACIN] | ≤ 0.03 µg/mL | 16 µg/mL | 0.125 µg/mL | ≤ 0.03 µg/mL | 2 µg/mL | 1 µg/mL | ≤ 0.03 µg/mL | 64 µg/mL | ≤ 0.03 µg/mL | 1 µg/mL | ≤ 0.03 µg/mL | 0.5 µg/mL | 0.125 µg/mL | – | 0.06 µg/mL | ≤ 0.03 µg/mL | 1 µg/mL | 4 µg/mL | 0.125 µg/mL | ≤ 0.03 µg/mL | MIC90 (Proteus mirabilis): ≤ 0.03 µg/mL; MIC90 [16]: 0.125 µg/mL; MIC90 (Serratia marcescens): 0.125 µg/mL; MIC90 (Proteus vulgaris): ≤ 0.03 µg/mL |
| CO[C@H]1/C=C/O[C@@]2(C)Oc3c(C)c(O)c4c(O)c(c(/C=N/N5CCN(C)CC5)c(O)c4c3C2=O)NC(=O)/C(C)=C\C=C\[C@H](C)[C@H](O)[C@@H](C)[C@@H](O)[C@@H](C)[C@H](OC(C)=O)[C@@H]1C [RIFAMPIN] | – | – | – | – | – | – | – | – | – | – | – | – | – | 0.39 µg/mL (≈ 0.474 µM) | – | – | – | – | – | – | – |
